Measurements taken from paper PMC10330775 (Experimental cell research, 2023).

Target: T1, RsTSPO WT (Cereibacter sphaeroides, UniProt Q9RFC8)
T1 sequence (Q9RFC8 1-158): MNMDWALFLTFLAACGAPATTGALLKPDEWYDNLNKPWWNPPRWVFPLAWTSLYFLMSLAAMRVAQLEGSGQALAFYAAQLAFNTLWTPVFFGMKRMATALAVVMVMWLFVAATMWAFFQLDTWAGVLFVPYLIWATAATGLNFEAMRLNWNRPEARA
Experiment: tryptophan fluorescence quenching titration, Hill fit
Assay type: binding
How it was run: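 Purified wild-type Rhodobacter sphaeroides TSPO, 2.5 uM in 20mM Tris pH 8.0, 150mM NaCl, 0.20% DM, 2mM TCEP, titrated at room temperature with increasing amounts of test compound in DMSO. Emission scanned 290–400 nm, excitation 285 nm. Ligand, buffer and solvent absorption/emission controls run. Kd from Hill-equation fit of the quenching curve.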

Kd: 172 ± 11 µM
SMILES: Nc1ccccc1C(=O)C[C@H](N)C(=O)O [Kynurenine]
